“Also recorded” adds a separate entry of the source. Where two headings read alike, the source gives them in different places.
How the values were obtained:
[1] = test system: PEDF-R; experiment: Immunoblot, PEDF-R protein in ARPE-19 lysates; format: cell-based, human; conditions: H2O2 plus 10 ng/mL TNF-α, 8 hours
How it was run: (§1)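 ARPE-19 cells (passages 27–40) were grown in DMEM/F-12 with 10% FBS at 37°C, 5% CO₂ to confluency and starved in 0.5% serum for 8 h. They were then exposed to graded H₂O₂ with 10 ng/mL TNF-α for 8 h. Total lysates were run on SDS-PAGE and immunoblotted, then stripped and reprobed for β-tubulin as loading control. Duplicate wells; each experiment at least twice.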

[2] = test system: 5-LOX; experiment: Immunoblot, 5-LOX protein in ARPE-19 lysates; format: cell-based, human; conditions: H2O2 plus 10 ng/mL TNF-α, 8 hours
How it was run: as §1

[3] = test system: ARPE-19 cells; experiment: Pyknotic nuclei counting; format: cell-based, human; conditions: 600 μM H2O2, 16 hours, Hoechst stain
How it was run: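 ARPE-19 cells were serum-starved, then treated with 600 μM H₂O₂ and test peptide together for 16 h. Cells were fixed in methanol (15 min, RT) and stained with 5 μM Hoechst in PBS (15 min, RT). Five random fields per well were imaged, and pyknotic nuclei were counted as a percentage of total cells.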

[4] = test system: ARPE-19 cells; experiment: Cell viability; format: cell-based, human; conditions: for Cell viability under oxidative stress: H2O2/TNF-α, ATP live cell biomarker, duplicate wells
How it was run: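 ARPE-19 cells (passages 27–40; DMEM/F-12, 10% FBS, 37°C, 5% CO₂) were plated at 2 × 10⁴ cells/well and grown to confluence (72 h). After 8 h starvation in 0.5% serum, cells received increasing H₂O₂ plus TNF-α (10 ng/mL), with or without test peptide, for 16 h. Relative live-cell numbers came from intracellular ATP luminescence; each point is the mean of duplicate wells.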

[5] = test system: ALOX5; experiment: RT-PCR, ALOX5 mRNA in ARPE-19; format: cell-based, human; conditions: H2O2 200, 400, 500, 600, 800 μM plus 10 ng/mL TNF-α, 8 hours, relative to 18S, duplicate wells
How it was run: (§2)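 Confluent ARPE-19 cells were starved in 0.5% serum for 8 h, then treated with H₂O₂ plus TNF-α. Total RNA was purified on silica columns, and 1 μg was reverse transcribed with SuperScript III. mRNA was measured by semiquantitative real-time RT-PCR with gene-specific primers and 18S primers as internal control.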

[6] = test system: PNPLA2; experiment: RT-PCR, PNPLA2 mRNA in ARPE-19; format: cell-based, human; conditions: H2O2 200, 400, 500, 600, 800 μM plus 10 ng/mL TNF-α, 8 hours, relative to 18S, duplicate wells
How it was run: as §2

[7] = test system: ARPE-19 cells; conditions: cited from earlier work
[8] = test system: primary pig RPE cells; experiment: Cell viability; format: cell-based
How it was run: (§3)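 Primary pig RPE cultures plated at 2 × 10⁴ cells/well (96-well) and grown to confluence (72 h), then exposed to H₂O₂ with TNF-α (10 ng/mL) and test peptide for the indicated time. Live cells were measured as intracellular ATP luminescence (CellTiter-Glo) and dead cells as dead-cell protease luminescence (CytoTox-Glo), with lysis reagent added for total-cell signal. Relative cell numbers are from duplicate wells.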

[9] = test system: PEDF; conditions: peptides from Leu159-Met325 of PEDF-R; cited from earlier work
[10] = test system: primary pig RPE cells; experiment: Cell death; format: cell-based; conditions: for Protection from oxidative stress-induced cell death (summary): pig primary RPE, H2O2/TNF-α; for Cell death under oxidative stress: pig RPE
How it was run: as §3

[11] = test system: ARPE-19 cells; experiment: Cell death; format: cell-based, human; conditions: for Number of dead cells under oxidative stress: H2O2 (600 μM for SCR comparison), dead cell protease activity; for Protection from oxidative stress-induced cell death (summary): H2O2/TNF-α
How it was run: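 ARPE-19 cells (passages 27–40) grown in DMEM/F-12 with 10% FBS at 37°C, 5% CO₂, plated at 2 × 10⁴ cells/well (96-well) and cultured to confluency (72 h). Serum-starved 8 h in 0.5% serum, then exposed 16 h to H₂O₂ (600 μM for scrambled-control comparison) plus TNF-α (10 ng/mL) with test peptides. Dead-cell protease activity read by CytoTox-Glo; duplicate wells ± SD.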

[12] = test system: ARPE-19 cells; experiment: Detection of reactive oxygen species; format: cell-based, human; conditions: increasing H2O2 with or without 10 ng/mL TNF-α
How it was run: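 Confluent ARPE-19 cells in 96-well black plates were serum-starved (0.5% serum, 8 h), then given increasing H₂O₂ with or without 10 ng/mL TNF-α, plus test peptide. CellRox Green was added 30 min before the end point, and fluorescence was read at ex 485/em 520 nm. Triplicate wells per point; each experiment was run twice.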

[13] = test system: LTB4 (5-LOX activity) in ARPE-19 cells; experiment: Leukotriene B4 ELISA, ARPE-19 medium; format: cell-based, human
[14] = test system: LTB4 (5-LOX activity) in primary pig RPE cells; experiment: Leukotriene B4 ELISA, primary pig RPE medium; format: cell-based; conditions: 125 μM or 250 μM H2O2/TNF-α
How it was run: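 Primary pig RPE cultures received H₂O₂ with TNF-α and test peptide. Medium was collected per well, spun briefly at low speed, and 50 μL was assayed by competitive LTB₄ enzyme immunoassay. Concentration came from an LTB₄ standard curve and was normalized to cell number per well. Duplicate wells per condition, each well measured in triplicate; experiment run twice.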

[15] = test system: human recombinant 5-LOX; experiment: Peptide-affinity chromatography, human recombinant 5-LOX; format: binding; conditions: 0.1 M sodium phosphate, 0.1% NP-40, Western blot
How it was run: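 Human recombinant 5-LOX (300 ng) was incubated with P1-peptide agarose (0.4 nmol) in 0.1 M sodium phosphate and 0.1% NP-40 containing 25–250 mM NaCl, with gentle rotation at 4°C (1.5 h per general method). Agarose without peptide at 50 mM NaCl served as control resin. After extensive washes, bound protein was eluted in SDS-PAGE sample buffer and detected by anti-5-LOX Western blot (1:10,000) with chemiluminescence on film.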

[16] = test system: human recombinant 5-LOX; experiment: His-tag pull-down assay, 5-LOX and PEDF-R; format: binding; conditions: 5-LOX 250 ng, PEDF-R ∼350 and 700 ng, 0.1 M sodium phosphate, 50 mM NaCl, 0.1% NP-40, 4°C, 2 hours, Ni-NTA, Western blot

OO [H2O2]
PEDF-R protein level [1]: paralleled those for expression of their respective genes | 5-LOX protein level [2]: paralleled those for expression of their respective genes | Pyknotic nuclei level [3]: resulted in an increase | Relative cell numbers with increasing H2O2 ([4]; 100-1000 μM H2O2, 10 ng/mL TNF-α, 16 hours): concentration-dependent decrease in cell numbers | ALOX5 mRNA level [5]: remained unchanged | PNPLA2 mRNA level [6]: decreased the levels of PNPLA2 | Death mechanism of ARPE-19 cells ([7]; 400 and 600 μM H2O2): apoptosis | Death mechanism of ARPE-19 cells ([7]; H2O2 higher than 600 μM): necrosis | Death mechanism of ARPE-19 cells ([7]; TNF-α (10 ng/mL) and 400 to 800 μM H2O2): apoptotic mechanism via caspase activation | Relative cell numbers with increasing H2O2 ([8]; 50-250 μM H2O2, 10 ng/mL TNF-α): concentration-dependent decrease in cell numbers

E5b: PEDF-R peptide Ile^193-Leu^232, overlapping P1 (ICPQDSSTNIHELRVTNTSIQFNLRNLYRLSKALFPPEPL)
PEDF-binding affinity [9]: retain the PEDF-binding affinity of PEDF-R | Pyknotic nuclei level [3]: resulted in a decrease of pyknotic nuclei level | Protection from oxidative stress-induced cell death (summary) [10]: protected ARPE-19 and pig primary RPE cells from oxidative stress–induced cell death in a specific and concentration-dependent fashion | Cell viability under oxidative stress [4]: promoted cell viability | Number of dead cells under oxidative stress [11]: decreased cell death of RPE cells undergoing oxidative stress | Protection from oxidative stress-induced cell death (summary) [11]: protected ARPE-19 and pig primary RPE cells from oxidative stress–induced cell death in a specific and concentration-dependent fashion

TNF-α
ROS production, presence versus absence of TNF-α [12]: comparable under both conditions

P1: L4-derived peptide containing residues Thr^210-Leu^249 of human PEDF-R (TSIQFNLRNLYRLSKALFPPEPLVLREMCKQGYRDGLRFL; UniProt Q96AD5 210-249, looked up, fragment)
PEDF-binding affinity [9]: retain the PEDF-binding affinity of PEDF-R | LTB4 level under oxidative stress ([13]; 600 μM H2O2/TNF-α, 20 nM P1): decreased LTB4 to basal levels | LTB4 level under oxidative stress ([13]; 750 μM H2O2/TNF-α): only partially diminished LTB4 | Pyknotic nuclei level [3]: resulted in a decrease of pyknotic nuclei level | Cell death under oxidative stress ([10]; 125 μM H2O2): decreased death at 125 μM H2O2 | Cell death under oxidative stress ([10]; 250 μM H2O2): decreased cell death at 250 μM H2O2 | Protection from oxidative stress-induced cell death (summary) [10]: protected ARPE-19 and pig primary RPE cells from oxidative stress–induced cell death in a specific and concentration-dependent fashion | Protective effect against H2O2 ([4]; 600 μM H2O2 plus TNF-α (10 ng/mL), preliminary, data not shown): had protective effects against 600 μM H2O2 | Cell viability under oxidative stress [4]: promoted cell viability; also recorded: increased the ARPE-19 cell viability | LTB4 level under oxidative stress [14]: decreased LTB4 levels in primary pig RPE cells treated at 125 μM or 250 μM H2O2/TNF-α in a concentration-dependent fashion | Cell viability under oxidative stress ([8]; 125 μM H2O2): increased pig RPE cell viability | Cell numbers (viability) under oxidative stress ([8]; 250 μM H2O2): did not increase the cell numbers | Number of dead cells under oxidative stress [11]: decreased cell death of RPE cells undergoing oxidative stress; also recorded: decreased the number of dead cells under oxidative stress in a concentration-dependent fashion | Protection from oxidative stress-induced cell death (summary) [11]: protected ARPE-19 and pig primary RPE cells from oxidative stress–induced cell death in a specific and concentration-dependent fashion | Binding of 5-LOX to P1 at 250 mM NaCl ([15]; 250 mM NaCl): completely abolished | Binding of 5-LOX to P1 with increasing ionic strength ([15]; 25-250 mM NaCl): with increasing ionic strength the binding decreased

B1: His6-tag-PEDF-R: human recombinant His6/Xpress-tagged PEDF-R made by cell-free in vitro protein synthesis (protein)
chain: MFPREKTWNISFAGCGFLGVYYVGVASCLREHAPFLVANATHIYGASAGALTATALVTGVCLGEAGAKFIEVSKEARKRFLGPLHPSFNLVKIIRSFLLKVLPADSHEHASGRLGISLTRVSDGENVIISHFNSKDELIQANVCSGFIPVYCGLIPPSLQGVRYVDGGISDNLPLYELKNTITVSPFSGESDICPQDSSTNIHELRVTNTSIQFNLRNLYRLSKALFPPEPLVLREMCKQGYRDGLRFLQRNGLLNRPNPLLALPPARPHGPEDKDQAVESAQAEDYSQLPGEDHILEHLPARLNEALLEACVEPTDLLTTLSNMLPVRLATAMMVPYTLPLESALSFTIRLLEWLPDVPEDIRWMKEQTGSICQYLVMRAKRKLGRHLPSRLPEQVELRRVQSLPSVPLSCAAYREALPGWMRNNLSLGDALAKWEECQRQLLLGLFCTNVAFPPEALRMRAPADPAPAPADPASPQHQLAGPAPLLSTPAPEARPVIGALGL
modifications: left off: His6, end not stated, kept | Xpress, end not stated, kept
Bound 5-LOX in pull-down with His6-tag-PEDF-R [16]: proportional increase of bound 5-LOX | Bound 5-LOX in pull-down with His6-tag-PEDF-R ([16]; listed as His6/Xpress-tagged PEDF-R): via ionic interactions
